The values below come from ChEMBL document CHEMBL2021780, “Antineoplastic agents. 548. Synthesis of iodo- and diiodocombstatin phosphate prodrugs” (J Nat Prod, 2012).

Values after ≈ are worked out from the molar mass of the structure shown.

What all share (type): functional
The test system of one test is P388. Briefly: Growth inhibition of mouse P388 cells after 48 hrs by Z1 Beckman/Coulter particle counter analysis. The following applies: P388, 48 h, read-out: ED50 (the source's name). The essentials: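 Mouse P388 leukemia cells were incubated 24 h in 10% horse serum/Fisher medium, then exposed 48 h to serial compound dilutions. ED50 was calculated from cell counts on a Coulter Z1 particle counter.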

In a further test the test system is BXPC-3. Kind of test: Growth inhibition of human BxPC3 cells after 48 hrs by sulforhodamine B assay. The following applies: BXPC-3, 48 h. The essentials: (§1)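 NCI sulforhodamine B assay. Cells were seeded in 5% FBS/RPMI-1640 and incubated 24 h. Serial compound dilutions were then added for 48 h. Cells were fixed with trichloroacetic acid, stained with SRB and read by microplate reader. GI50 is the concentration giving 50% reduction in net protein increase, calculated from optical density data.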

A further test deals with MCF7. Kind of test: Growth inhibition of human MCF7 cells after 48 hrs by sulforhodamine B assay. Conditions: MCF7, 48 h. The essentials:
as §1

A further test has as its system SF-268. Briefly: Growth inhibition of human SF268 cells after 48 hrs by sulforhodamine B assay. The following applies: SF-268, 48 h. The essentials: as §1
The subject of the next test is NCI-H460. Briefly: Growth inhibition of human NCI-H460 cells after 48 hrs by sulforhodamine B assay. The following applies: NCI-H460, 48 h. The essentials: as §1
The next test has as its system KM-20L2. Briefly: Growth inhibition of human KM20L2 cells after 48 hrs by sulforhodamine B assay. The following applies: KM-20L2, 48 h. Summed up:
as §1

The subject of the next test is DU-145. Kind of test: Growth inhibition of human DU145 cells after 48 hrs by sulforhodamine B assay. The following applies: DU-145, 48 h. Summed up:
as §1

The next test has as its system Neisseria gonorrhoeae. Kind of test: Antibacterial activity against Neisseria gonorrhoeae ATCC 49226 by broth microdilution method. The essentials:
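Broth microdilution followed NCCLS standard methods. Compounds were reconstituted in sterile DMSO and diluted in the appropriate medium immediately before testing. MIC was taken as the lowest concentration giving no visible growth (optically clear). Assays were repeated on separate days.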

As for `COC(=O)[C@@H](N)Cc1c[nH]c2ccccc12.COC(=O)[C@@H](N)Cc1c[nH]c2ccccc12.COc1ccc(/C=C\c2cc(I)c(OC)c(OC)c2)cc1OP(=O)(O)O`, the EC50 in the test on P388 worked out at 0.0022 µg/mL. The GI50 turned out to be 0.26 µg/mL in the test on BXPC-3; 0.035 µg/mL in the test with MCF7; 0.0097 µg/mL in the test with SF-268; 0.0034 µg/mL in the test on NCI-H460; 0.59 µg/mL in the test with KM-20L2; 0.003 µg/mL in the test on DU-145. Further, the MIC against Neisseria gonorrhoeae came to 4 µg/mL.
Consider `COc1ccc(/C=C\c2cc(I)c(OC)c(OC)c2)cc1OP(=O)(O)O.OCN(CO)CO.OCN(CO)CO`, for which, in the test on P388, the EC50 worked out at 0.0029 µg/mL. Moreover, the GI50 with BXPC-3 is 0.37 µg/mL; in the test on MCF7, 0.0048 µg/mL; with SF-268 it was 0.0043 µg/mL; in the test on NCI-H460 it was 0.004 µg/mL; in the test on KM-20L2 it was 0.4 µg/mL; in the test with DU-145, 0.0047 µg/mL. Besides, the lowest concentration to inhibit growth against Neisseria gonorrhoeae (MIC) was 32 µg/mL.
Consider `C1COCCN1.C1COCCN1.COc1ccc(/C=C\c2cc(I)c(OC)c(OC)c2)cc1OP(=O)(O)O`, for which the EC50 with P388 came out at 0.0032 µg/mL. Besides, the GI50 with BXPC-3 came out at 0.21 µg/mL; with MCF7, 0.0047 µg/mL; in the test with SF-268, 0.0037 µg/mL; in the test on NCI-H460 it was 0.0036 µg/mL; with KM-20L2 it was 0.24 µg/mL; in the test with DU-145, 0.0026 µg/mL. In the test on Neisseria gonorrhoeae, this compound showed an MIC of 16 µg/mL.
As to `COc1ccc(/C=C\c2cc(F)c(OC)c(OC)c2)cc1O` [FLUORCOMBSTATIN], the EC50 in the test on P388 was found to be 0.002 µg/mL (≈ 0.00657 µM). The 50% growth inhibitory concentration (GI50) was 0.0027 µg/mL (≈ 0.00887 µM) in the test with MCF7; 0.0016 µg/mL (≈ 0.00526 µM) with SF-268; 0.0032 µg/mL (≈ 0.0105 µM) in the test with NCI-H460; greater than 1 µg/mL in the test on KM-20L2; 0.0019 µg/mL (≈ 0.00624 µM) with DU-145.
In the case of `COC(=O)CN.COC(=O)CN.COc1ccc(/C=C\c2cc(I)c(OC)c(I)c2)cc1OP(=O)(O)O`, in the test on P388, the EC50 worked out at 0.011 µg/mL. Also, the GI50 with BXPC-3 was 0.36 µg/mL; with MCF7 it was 0.1 µg/mL; in the test with SF-268, 0.054 µg/mL; in the test on NCI-H460, 0.03 µg/mL; in the test with KM-20L2 it was greater than 1 µg/mL; in the test with DU-145, 0.023 µg/mL. In addition, in the test on Neisseria gonorrhoeae, the MIC was less than 0.5 µg/mL.
For the compound `COc1ccc(/C=C/c2cc(I)c(OC)c(I)c2)cc1O`, the EC50 with P388 is greater than 10 µg/mL. Moreover, the GI50 in the test on BXPC-3 was 3 µg/mL (≈ 5.9 µM); with MCF7, 0.94 µg/mL (≈ 1.85 µM); with SF-268, 3.3 µg/mL (≈ 6.49 µM); in the test with NCI-H460, 3.4 µg/mL (≈ 6.69 µM); in the test on KM-20L2 it was greater than 10 µg/mL; in the test with DU-145 it was 5.8 µg/mL (≈ 11.4 µM).
On to `COc1ccc(/C=C/c2cc(I)c(OC)c(OC)c2)cc1O` [DIIODOCOMBSTATIN], for which the EC50 in the test on P388 turned out to be 0.189 µg/mL (≈ 0.458 µM). The GI50 is 2.7 µg/mL (≈ 6.55 µM) with BXPC-3; 0.18 µg/mL (≈ 0.437 µM) with MCF7; 0.55 µg/mL (≈ 1.33 µM) with SF-268; 0.21 µg/mL (≈ 0.509 µM) in the test with NCI-H460; 1.7 µg/mL (≈ 4.12 µM) in the test with KM-20L2; 0.27 µg/mL (≈ 0.655 µM) with DU-145.
For `COc1ccc(/C=C\c2cc(I)c(OC)c(I)c2)cc1OP(=O)(O)O.OCN(CO)CO.OCN(CO)CO`, in the test on P388, the EC50 was determined as 0.026 µg/mL. For the same compound, the GI50 is 0.33 µg/mL in the test on BXPC-3; 0.047 µg/mL with MCF7; 0.04 µg/mL in the test on SF-268; 0.025 µg/mL in the test on NCI-H460; 0.94 µg/mL in the test with KM-20L2; 0.021 µg/mL in the test with DU-145. This compound displayed an MIC in the test with Neisseria gonorrhoeae of less than 0.5 µg/mL.
Take `C1CCNCC1.C1CCNCC1.COc1ccc(/C=C\c2cc(I)c(OC)c(I)c2)cc1OP(=O)(O)O`: the EC50 with P388 came to 0.011 µg/mL. Moreover, the GI50 in the test on BXPC-3 was 0.33 µg/mL; with MCF7, 0.07 µg/mL; with SF-268, 0.041 µg/mL; with NCI-H460, 0.025 µg/mL; with KM-20L2, greater than 1 µg/mL; in the test with DU-145, 0.025 µg/mL. Also, the MIC in the test with Neisseria gonorrhoeae is less than 0.5 µg/mL.
`COc1ccc(/C=C\c2cc(O)c(OC)c(OC)c2)cc1O`: the EC50 in the test on P388 is 0.26 µg/mL (≈ 0.86 µM). Moreover, the GI50 was determined as 2.3 µg/mL (≈ 7.61 µM) in the test with BXPC-3; 0.49 µg/mL (≈ 1.62 µM) with MCF7; 0.0083 µg/mL (≈ 0.0275 µM) with SF-268; 0.19 µg/mL (≈ 0.628 µM) with NCI-H460; 1.2 µg/mL (≈ 3.97 µM) in the test on KM-20L2; 0.0043 µg/mL (≈ 0.0142 µM) in the test with DU-145.
